Screening data as filed in PubChem BioAssay.
Hits are enriched below; roughly 8.8% of the tested compounds scored in any of these assays.
M1 antag = blocks the rat M1 muscarinic receptor response to acetylcholine; P08482; CHO-M1 cells, Fluo-4 calcium, ACh EC80 antagonist mode; hits give low values; B-score at 10 µM; 3.4% of 64,000 active; AID 628;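 active means calcium fluorescence response, raw or row-and-column corrected B-score, differing from the plate sample mean either way at a set confidence level, mostly lower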
M1 ag = agonists of M1 muscarinic receptor; CHO-M1 cells, Fluo-4 calcium fluorescence, agonist mode; hits give high values; B-score at 10 µM; 3% of 64,000 active;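 active means fluorescence rise, raw or as B-score row- and column-corrected plate score, outside the 99.7% band of its plate's samples, either direction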
S1P1 ag-PAM = S1P1 (human) agonism or agonism potentiation; S1P1 CRE-bla cells, forskolin, beta-lactamase FRET, potentiator mode; S1P1 agonist co-added at EC20, 2 nM; 100% = saturating reference agonist, 0% = basal; 0.57% of 56,000 active; P21453; activation, % at 9.5 µM;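 active means activation above a cutoff set at the mean activation of all tested compounds plus 3 SD, cut at about 54% in these data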;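 further: forskolin at 4 µM as EC80 and the EC20 agonist is SEW2871; 100% = SEW2871 at its EC100 plus forskolin at EC80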
SF1 activator = SF-1 (human) activation | CHO-K1 Gal4-SF-1 LBD luciferase reporter; % increase over DMSO SF-1-specific signal | Q13285 | activation, % at 10 µM | 1.9% of 65,000 active;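 active means activation above the mean activation of all tested compounds plus 3 SD, cut at about 50% in these data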
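Compound – one dose, 10 µM compound, 1% DMSO · Test system – transient Gal4-SF-1 LBD reporter, CHO-K1 · Input – 4,000 cells in each well · Read-out basis – percent activation relative to DMSO median and mock-transfected background · Replicates – single measurement per compound · Technique – steady-glow luciferase luminescence, read after 15 min reagent incubation · Timing – 20 h compound treatment, 37 °C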
S1P3 agonist = activates the human S1P3 receptor. Q99500. S1P3 NFAT-BLA reporter cells, agonism, FRET ratio; relative to 1 µM S1P, basal subtracted. activation, % at 4.5 µM. 0.1% of 60,000 active. AID 373;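 active means activation above the screen-wide mean plus 3 SD, cut at about 4.5% in these data, passing the limit was not always enough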
Target sequence (Q99500 whole entry, looked up): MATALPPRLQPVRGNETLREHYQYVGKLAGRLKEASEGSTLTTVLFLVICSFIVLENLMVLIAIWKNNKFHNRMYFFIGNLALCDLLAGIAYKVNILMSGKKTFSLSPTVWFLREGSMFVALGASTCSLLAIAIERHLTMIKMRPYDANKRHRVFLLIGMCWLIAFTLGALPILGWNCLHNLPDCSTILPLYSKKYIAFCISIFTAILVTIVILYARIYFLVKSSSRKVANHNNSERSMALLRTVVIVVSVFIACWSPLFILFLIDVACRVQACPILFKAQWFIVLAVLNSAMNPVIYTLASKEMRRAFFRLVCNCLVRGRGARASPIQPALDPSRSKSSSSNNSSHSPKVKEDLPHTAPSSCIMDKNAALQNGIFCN
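Benchmarks: high control 1 µM S1P / System: stable CHO line with human S1P3, Gα16, NFAT-BLA reporter / Dosing: single compound concentration, 4.5 µM final / Timing: 4 h compound at 37 °C, 2 h substrate at RT / Measured by: FRET β-lactamase substrate fluorescence, excitation 405 nm, 460/535 nm emission ratio, background-subtracted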
RORA act = RORA (human) activation. AID 560. activation, % at 10 µM. CHO-K1 Gal4-RORA LBD luciferase reporter, luminescence; percent increase over mock-subtracted basal signal. 1.5% of 65,000 active. P35398;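 active means activation above the mean of all tested compounds plus 3 SD, cut at about 49% in these data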;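 further: 0% = DMSO-treated RORA cells and 100% = added signal equal to DMSO minus mock-transfected cells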
Numbers without * were called inactive; x = no result shown.

SMILES | M1 antag | M1 ag | S1P1 ag-PAM | SF1 activator | S1P3 agonist | RORA act
COc1ccc2c(c1)c1ncn(CCN3CCCC3)c(=O)c1n2C | -0.23 | -0.011 | -5 | 5 | -1 | 0
CN1CCN(S(=O)(=O)c2ccc(NC(=O)c3ccc(F)cc3)cc2)CC1 | 3.5* | 0.2 | 5 | 6 | -2 | -14
Cc1cccnc1Nc1nc(-c2ccc(O)cc2O)cs1 | 0.23 | 1.2 | 13 | 51* | 1 | -10
Cn1c(NCc2ccccc2)nc2c1c(=O)n(Cc1ccc(Br)cc1)c(=O)n2C | 0.56 | -0.38 | -15 | -1 | -2 | -7
CN(C)CCNC(=O)C(C(=O)c1ccc(F)cc1)n1ccccc1=O (stereo not given) | 0.36 | -0.062 | -4 | -10 | -2 | -10
Cc1ccc(S(=O)(=O)NCc2ccc(C(=O)N3CCN(c4ccccn4)CC3)cc2)cc1 | 2.4* | 4 | 20 | -8 | 0 | 12
COC(=O)c1nnn(-c2nonc2N)c1-c1cccs1 | -0.13 | 0.091 | 12 | -8 | -1 | -18
OC1CCCCC1Sc1nc2ccccc2s1 (stereo not given) | 0.15 | -0.06 | x | 59* | 0 | 30
COCC(C)NC(=O)c1noc2c1CCc1cc(OC)ccc1-2 (stereo not given) | -0.51 | 0.2 | -3 | 68* | -1 | 6
CC1C(O)=C(c2nc3ccccc3[nH]2)C(=N)N1c1ccccc1 (stereo not given) | 0.036 | -0.09 | x | 54* | -2 | 26
CCOC(=O)Cn1nnnc1CN(Cc1ccccc1)Cc1cc2cc(CC)ccc2[nH]c1=O | 0.6 | 0.14 | 4 | 20 | 0 | 58*
Cc1ccc(-c2noc(CCCC(=O)Nc3cccnc3)n2)cc1 | -0.35 | -2.1 | -23 | -43 | -1 | -53
COC(=O)c1c(NC(=O)Cc2cccs2)sc(C)c1C | -0.74 | 0.64 | -11 | -9 | 0 | -15
c1ccc2c(c1)CCCN2c1nc2ccccc2n2cnnc12 | 0.085 | -0.93 | -3 | 54* | -1 | 37
CSc1nc(N)nc(SC2C=CCCC2)c1C#N (stereo not given) | -0.16 | 0.54 | x | 6 | 0 | 2
CCN(CC)c1ccc(NC(=O)c2ccc(Br)o2)cc1 | x | x | 1 | 39 | -2 | 102*
CCOC(=O)c1ccc2nc(NC(=O)c3cccs3)sc2c1 | -0.18 | -0.47 | x | -2 | x | -3
COC(=O)c1ccccc1NC(=O)COc1ccc(S(=O)(=O)N2CCCC2)cc1C | -0.36 | -0.31 | x | -8 | 0 | -17
COCCn1c(C)cc(C(=O)CSc2nc3ccccc3o2)c1C | -0.58 | -1.7 | 66* | 0 | 0 | 29
O=C(Nc1ccc(F)cc1)N1CCN(c2nc3ccccc3s2)CC1 | -0.23 | -0.14 | 22 | -25 | -2 | 3
COc1ccc(O)c(C(=O)c2cc(C#N)c(=O)n(-c3c(C)n(C)n(-c4ccccc4)c3=O)c2)c1 | -0.74 | 5.8* | 3 | 6 | -1 | 6
Cc1ccc(Cn2nnc(C(=O)Nc3cc(C)ccc3C)c2N)cc1 | 1.8* | 0.064 | 14 | 0 | -1 | -14
COc1ccc(-c2nc3c(Br)c(N)c(Br)cc3o2)cc1 | 0.41 | -0.5 | 43 | 73* | -3 | 6
CCOC(=O)c1cnc2nc[nH]n2c1=O | 0.84 | -1.3 | 15 | 5 | -2 | 16
CCOc1ccc(NC(=O)c2ccco2)cc1 | 0.14 | 0.0085 | 3 | -17 | -1 | 8
SMILES | M1 antag | M1 ag | S1P1 ag-PAM | SF1 activator | S1P3 agonist | RORA act
CCC(=O)N1CCc2cc(S(=O)(=O)N3CCN(c4ccccn4)CC3)ccc21 | -0.65 | -0.41 | x | -10 | x | 9
CC(=O)Nc1cc(OC(C)=O)c2nonc2c1OC(C)=O | 0.54 | -1.2 | 98* | -30 | -2 | -34
Cc1cc(C)nc(SCCn2c(N3CCCCC3)nc3c2c(=O)n(C)c(=O)n3C)n1 | -0.8 | 0.7 | x | 3 | x | -5
COC(=O)C1CCN(C(=O)C(C)Oc2ccc(Cl)cc2Cl)CC1 (stereo not given) | 1.2* | -0.15 | x | 4 | x | 0
CC(=O)N=c1cccc(NC(C)=O)n1O | 0.21 | -0.034 | -4 | 0 | -1 | -25
Cc1cc(C)c(C#N)c(SCC2COc3ccccc3O2)n1 (stereo not given) | 0.19 | -0.67 | -30 | -24 | 0 | -5
CCOc1ccccc1NC(=O)NC1CC2CCCC(C1)N2Cc1nnnn1CCc1ccccc1 (stereo not given) | 0.26 | 0.03 | 30 | -7 | -1 | -6
Cc1nnc(N2C(=O)C(O)=C(C(=O)c3ccco3)C2c2ccc(F)cc2)s1 (stereo not given) | -0.28 | 18* | -11 | -11 | 1 | 12
COc1ccccc1N1CCN(C(=O)C2CC=CCC2C(=O)O)CC1 (stereo not given) | 0.89 | 0.18 | -9 | -15 | -1 | 18
CCN(CC)CCn1c2ccccc2c2nc(C)sc21 | 0.11 | -0.025 | -4 | 13 | -1 | 28
CCN(CC)C(=O)CSc1nnc(-c2ccccc2)n1N | 2.4* | 1.2 | x | -1 | x | -6
O=C(c1nc2n(n1)C(c1ccc(Cl)cc1)C=C(c1ccccc1)N2)N1CCOCC1 (stereo not given) | 0.033 | 46* | x | -6 | 0 | -1
Cc1ccc2nc(Nc3ncc4c(n3)CCCC4=O)nc(C)c2c1 | -2.7* | 0.35 | -13 | -7 | -1 | 14
COc1ccc(Cn2c(C3CC3)nc3ccc(NC(=O)C4CC4)cc3c2=O)cc1 | 0.34 | -0.25 | -5 | 162* | 1 | 48
COCCCn1c(=N)c(C(=O)NCC2CCCO2)cc2c(=O)n3ccccc3nc21 (stereo not given) | -0.66 | 0.83 | -25 | -3 | 2 | -7
O=C(NCCc1ccccc1)c1cnc2sccn2c1=O | -0.029 | -2.7 | -1 | 38 | 0 | 84*
Cc1ccc2nc(NC(=O)COC(=O)c3ccco3)sc2c1 | 0.43 | -0.22 | x | 30 | x | 61*
O=C(CCn1c(=O)sc2ccccc21)Nc1nccs1 | -0.022 | 0.057 | x | 27 | x | 53*
Cc1ncoc1C(=O)Nc1ccc(Oc2ccccc2)cc1 | -1.7 | -2.4 | 29 | 59* | 0 | 32
O=C(NCC1COc2ccccc2O1)c1ccco1 (stereo not given) | -0.46 | -0.54 | 8 | 14 | -1 | -12
CCOC(=O)c1c(C)oc2c1c1c(c3ccccc32)OCN(Cc2cccnc2)C1 | 0.8 | -0.14 | -24 | -12 | 0 | -13
CCn1nc(C(=O)OCC(=O)c2c[nH]c3ccccc23)c2ccccc2c1=O | -1.3 | 6.1* | -50 | 21 | 0 | 10
Cc1nc2ccccc2c2oc(C(=O)N3CCc4ccccc4C3)cc12 | 0.72 | 6* | -23 | 8 | -1 | 19
